Experimental data pooled from the literature.
Each line is one published result; the experiments were not run side by side.
Target: SNF-related serine/threonine-protein kinase (SNRK, Homo sapiens, UniProt Q9NRH2)
Sequence (Q9NRH2 1-765, as in one of the studies): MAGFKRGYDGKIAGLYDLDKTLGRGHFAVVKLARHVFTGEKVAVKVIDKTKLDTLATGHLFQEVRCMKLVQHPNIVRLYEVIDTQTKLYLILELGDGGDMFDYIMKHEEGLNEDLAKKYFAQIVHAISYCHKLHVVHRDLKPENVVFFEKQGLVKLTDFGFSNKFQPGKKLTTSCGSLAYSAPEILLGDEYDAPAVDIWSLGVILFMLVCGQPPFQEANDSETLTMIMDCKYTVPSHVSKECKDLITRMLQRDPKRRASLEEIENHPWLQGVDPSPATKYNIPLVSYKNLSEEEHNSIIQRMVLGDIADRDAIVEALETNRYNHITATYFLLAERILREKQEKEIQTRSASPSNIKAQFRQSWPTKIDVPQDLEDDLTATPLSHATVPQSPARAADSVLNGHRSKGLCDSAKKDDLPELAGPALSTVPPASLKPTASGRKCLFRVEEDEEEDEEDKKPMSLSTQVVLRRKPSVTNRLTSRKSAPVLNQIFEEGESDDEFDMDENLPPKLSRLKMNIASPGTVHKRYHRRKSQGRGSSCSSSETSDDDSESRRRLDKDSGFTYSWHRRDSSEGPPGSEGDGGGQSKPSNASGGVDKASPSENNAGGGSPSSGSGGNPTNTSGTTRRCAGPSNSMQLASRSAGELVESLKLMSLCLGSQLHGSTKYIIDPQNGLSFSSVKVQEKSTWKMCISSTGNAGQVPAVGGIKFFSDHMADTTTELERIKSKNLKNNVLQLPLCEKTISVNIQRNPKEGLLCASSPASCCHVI

| Structure (SMILES) | read-out | method | concentration | remaining binding |
| --- | --- | --- | --- | --- |
| O=C(c1ccc(Nc2ncc(Cl)c(-c3ccc(Cl)s3)n2)cc1)N1CCC(N2CCCC2)CC1 | binding | competition with immobilised ligand | 1 µM | 87% |
| CN(c1nccc(-c2cnn3ncccc23)n1)C1CC1 | binding |  | 1 µM | 100% |
| O=C(c1ccc(Nc2nccc(-c3cc4ccccc4s3)n2)cc1)N1CCC(N2CCCC2)CC1 | binding | competition with immobilised ligand | 1 µM | 100% |
| F[C@@H]1CCN(c2nccc(-c3cnn4ncccc34)n2)C1 | binding |  | 1 µM | 100% |
| CNC(=O)[C@@H]1CC[C@@H](n2c(-c3ccc4cnccc4c3)nc3ccc(C(=O)NCc4cccc(C(N)=O)c4)cc32)C1 | binding | competition with immobilised ligand | 1 µM | 100% |
| COc1ccc2c(c1)O[C@@H](c1ccc(OC)c(OC)c1)C[C@H]2NC(=O)C1(c2ccc3c(c2)OC(F)(F)O3)CC1 | cell-free assay | competition with immobilised ligand | 1 µM | 90% |
| FC(F)(F)Oc1cccc(-c2cnc3ccc(-c4ccncc4)nn23)c1 | binding | competition with immobilised ligand | 5 µM | 71% |
| O=C(Nc1cccnn1)N1CCC(=Cc2cccc(Oc3ccc(C(F)(F)F)cn3)c2)CC1 | cell-free assay | competition with immobilised ligand | 1 µM | 100% |
| C[C@@H]1CCN(c2nccc(-c3cnn4ncccc34)n2)C1 | binding |  | 1 µM | 92% |
| Cc1cnc(Nc2ccc(C(=O)N3CCC(N4CCCC4)CC3)cc2)nc1-c1cc2ccccc2s1 | binding | competition with immobilised ligand | 1 µM | 100% |
| CO[C@@H](C)c1c(Nc2ccc([C@H](N(C)C(=O)C3CCS(=O)(=O)CC3)C(F)(F)F)cc2)cnc2cc(Cl)nn12 | cell-free assay | competition with immobilised ligand | 1 µM | 100% |
| O=C(Nc1c[nH]nc1C(=O)NC1CCNCC1)c1cc(F)cc(F)c1 | binding | competition with immobilised ligand | 1 µM | 97% |
| CC(=O)N1CCC(c2ccc(C(=O)NC(=N)N)cc2C(F)(F)F)CC1 | cell-free assay | competition with immobilised ligand | 1 µM | 100% |
| CN(C)c1nccc(-c2cnn3ncccc23)n1 | binding |  | 1 µM | 100% |
| Nc1ncc2c(n1)-c1c([nH]c3ccc(C#CC4CC4)cc13)CCCC2 | binding | competition with immobilised ligand | 1 µM | 88% |
| COc1cnc(Nc2cccc(S(N)(=O)=O)c2)nc1N1CCN(c2ccccc2)C(=O)C1 | binding | competition with immobilised ligand | 1 µM | 85% |
| CS(=O)(=O)NCC[C@H](NC(=O)c1cncc2c1cnn2-c1ccc(F)cc1)c1ccnc(S(C)(=O)=O)c1 | cell-free assay | competition with immobilised ligand | 1 µM | 100% |
| N[C@H]1CCN(c2nccc(-c3cnn4ncccc34)n2)C1 | binding |  | 1 µM | 100% |
| Cc1noc([C@H]2C[C@@H](c3ccc(C(F)(F)F)cc3)CN(C(=O)N3CCS(=O)(=O)C3)C2)n1 | cell-free assay | competition with immobilised ligand | 1 µM | 100% |
| CN(C)c1nccc(-c2cnc3ncccn23)n1 | binding |  | 1 µM | 91% |
| CC(=O)N1CCC(c2ccc(C(=O)NC3=NCCN3)cc2C(F)(F)F)CC1 | cell-free assay | competition with immobilised ligand | 1 µM | 98% |
| CN(C)c1ncc(F)c(-c2cnn3ncccc23)n1 | binding |  | 1 µM | 100% |
